Experimental data published in ChEMBL document CHEMBL1130012 (J Med Chem, 1997).
pKi: −log10 of the molar value.

Key:
Rattus norvegicus [1] = species: Rattus norvegicus; test: The Biodistribution of the antagonistic compound in male wistar rats, after 15 minutes of injection in the trachea expressed as (body weight-corrected) uptake value; format: organism-based; details: in vivo, 0.25 h
Rattus norvegicus [2] = test: The Biodistribution of the antagonistic compound along with pretreated atropine (2.5 mg/kg) in male wistar rats after 15 minutes of injection in the pancreas expressed as (body weight-corrected) uptake value; format: organism-based; details: in vivo, 0.25 h
Procedure, shortened: (§1)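 Same protocol, except the pretreatment was saline containing atropine (0.5 mg/0.5 mL; 2.5 mg/kg) given i.v. 1 min before tail-vein injection of the radioligand (1.85-2.78 MBq in 0.4 mL saline) into pentobarbital-anaesthetized (60 mg/kg) male Wistar rats (240 g). Tissues removed at 15 min and counted ex vivo. Uptake is body-weight-corrected DAR = (cpm/g tissue)/(cpm injected/g body weight).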

Rattus norvegicus [3] = test: The Biodistribution of the antagonistic compound along with pretreated atropine (2.5 mg/kg) in male wistar rats after 15 minutes of injection in the plasma expressed as (body weight-corrected) uptake value; format: organism-based; details: in vivo, 0.25 h; procedure, shortened: as §1
Rattus norvegicus [4] = test: The Biodistribution of the antagonistic compound along with pretreated atropine (2.5 mg/kg) in male wistar rats after 15 minutes of injection in the red blood cells expressed as (body weight-corrected) uptake value; Below limit of detection; format: organism-based; details: in vivo, 0.25 h; procedure, shortened: as §1
Rattus norvegicus [5] = test: The Biodistribution of the antagonistic compound along with pretreated atropine (2.5 mg/kg) in male wistar rats after 15 minutes of injection in the spleen expressed as (body weight-corrected) uptake value; format: organism-based; details: in vivo, 0.25 h; procedure, shortened: as §1
Rattus norvegicus [6] = test: The Biodistribution of the antagonistic compound along with pretreated atropine (2.5 mg/kg) in male wistar rats after 15 minutes of injection in the submandibular gland expressed as (body weight-corrected) uptake value; format: organism-based; details: in vivo, 0.25 h; procedure, shortened: as §1
Rattus norvegicus [7] = test: The Biodistribution of the antagonistic compound along with pretreated atropine (2.5 mg/kg) in male wistar rats after 15 minutes of injection in the testes expressed as (body weight-corrected) uptake value; format: organism-based, Testis; details: in vivo, 0.25 h; procedure, shortened: as §1
Rattus norvegicus [8] = test: The Biodistribution of the antagonistic compound along with pretreated atropine (2.5 mg/kg) in male wistar rats after 15 minutes of injection in the trachea expressed as (body weight-corrected) uptake value; format: organism-based; details: in vivo, 0.25 h; procedure, shortened: as §1
Rattus norvegicus [9] = species: Rattus norvegicus; test: The Biodistribution of the antagonistic compound in male wistar rats, after 15 minutes of injection in the bladder expressed as (body weight-corrected) uptake value; format: organism-based, Urinary bladder/Urine; details: in vivo, 0.25 h
Rattus norvegicus [10] = species: Rattus norvegicus; test: The Biodistribution of the antagonistic compound in male wistar rats, after 15 minutes of injection in the cerebellum expressed as (body weight-corrected) uptake value; Below limit of detection; format: organism-based; details: in vivo, 0.25 h
Rattus norvegicus [11] = species: Rattus norvegicus; test: The Biodistribution of the antagonistic compound in male wistar rats, after 15 minutes of injection in the cortex expressed as (body weight-corrected) uptake value; Below limit of detection; format: organism-based; details: in vivo, 0.25 h
Rattus norvegicus [12] = species: Rattus norvegicus; test: The Biodistribution of the antagonistic compound in male wistar rats, after 15 minutes of injection in the fat; format: organism-based; details: in vivo, 0.25 h
Rattus norvegicus [13] = species: Rattus norvegicus; test: The Biodistribution of the antagonistic compound in male wistar rats, after 15 minutes of injection in the heart expressed as (body weight-corrected) uptake value; format: organism-based; details: in vivo, 0.25 h
Rattus norvegicus [14] = species: Rattus norvegicus; test: The Biodistribution of the antagonistic compound in male wistar rats, after 15 minutes of injection in the intestine expressed as (body weight-corrected) uptake value; format: organism-based; details: in vivo, 0.25 h
Rattus norvegicus [15] = species: Rattus norvegicus; test: The Biodistribution of the antagonistic compound in male wistar rats, after 15 minutes of injection in the kidney expressed as (body weight-corrected) uptake value; format: organism-based; details: in vivo, 0.25 h
Rattus norvegicus [16] = species: Rattus norvegicus; test: The Biodistribution of the antagonistic compound in male wistar rats, after 15 minutes of injection in the lung expressed as (body weight-corrected) uptake value; format: organism-based; details: in vivo, 0.25 h
Rattus norvegicus [17] = species: Rattus norvegicus; test: The Biodistribution of the antagonistic compound in male wistar rats, after 15 minutes of injection in the muscle expressed as (body weight-corrected) uptake value; format: organism-based, Muscle tissue; details: in vivo, 0.25 h
Rattus norvegicus [18] = species: Rattus norvegicus; test: The Biodistribution of the antagonistic compound in male wistar rats, after 15 minutes of injection in the pancreas expressed as (body weight-corrected) uptake value; format: organism-based; details: in vivo, 0.25 h
Rattus norvegicus [19] = species: Rattus norvegicus; test: The Biodistribution of the antagonistic compound in male wistar rats, after 15 minutes of injection in the plasma expressed as (body weight-corrected) uptake value; format: organism-based; details: in vivo, 0.25 h
Rattus norvegicus [20] = test: The Biodistribution of the antagonistic compound along with pretreated atropine (2.5 mg/kg) in male wistar rats after 15 minutes of injection in the bladder; format: organism-based, Urinary bladder/Urine; details: in vivo, 0.25 h; procedure, shortened: as §1
Rattus norvegicus [21] = test: The Biodistribution of the antagonistic compound along with pretreated atropine (2.5 mg/kg) in male wistar rats after 15 minutes of injection in the cerebellum; Below limit of detection; format: organism-based; details: in vivo, 0.25 h; procedure, shortened: as §1
Rattus norvegicus [22] = test: The Biodistribution of the antagonistic compound along with pretreated atropine (2.5 mg/kg) in male wistar rats after 15 minutes of injection in the cortex expressed as (body weight-corrected) uptake value; Below limit of detection; format: organism-based; details: in vivo, 0.25 h; procedure, shortened: as §1
Rattus norvegicus [23] = test: The Biodistribution of the antagonistic compound along with pretreated atropine (2.5 mg/kg) in male wistar rats after 15 minutes of injection in the fat expressed as (body weight-corrected) uptake value; format: organism-based, Adipose tissue; details: in vivo, 0.25 h; procedure, shortened: as §1
Rattus norvegicus [24] = test: The Biodistribution of the antagonistic compound along with pretreated atropine (2.5 mg/kg) in male wistar rats after 15 minutes of injection in the heart expressed as (body weight-corrected) uptake value; format: organism-based; details: in vivo, 0.25 h; procedure, shortened: as §1
Rattus norvegicus [25] = species: Rattus norvegicus; test: The Biodistribution of the antagonistic compound in male wistar rats, after 15 minutes of injection in the red blood cells expressed as (body weight-corrected) uptake value; Below limit of detection; format: organism-based; details: in vivo, 0.25 h
Rattus norvegicus [26] = species: Rattus norvegicus; test: The Biodistribution of the antagonistic compound in male wistar rats, after 15 minutes of injection in the spleen; format: organism-based; details: in vivo, 0.25 h
Rattus norvegicus [27] = species: Rattus norvegicus; test: The Biodistribution of the antagonistic compound in male wistar rats, after 15 minutes of injection in the stomach expressed as (body weight-corrected) uptake value; format: organism-based; details: in vivo, 0.25 h
Rattus norvegicus [28] = species: Rattus norvegicus; test: The Biodistribution of the antagonistic compound in male wistar rats, after 15 minutes of injection in the submandibular gland expressed as (body weight-corrected) uptake value; format: organism-based; details: in vivo, 0.25 h
Rattus norvegicus [29] = species: Rattus norvegicus; test: The Biodistribution of the antagonistic compound in male wistar rats, after 15 minutes of injection in the testes expressed as (body weight-corrected) uptake value; format: organism-based, Testis; details: in vivo, 0.25 h
Rattus norvegicus [30] = test: The Biodistribution of the antagonistic compound along with pretreated atropine (2.5 mg/kg) in male wistar rats after 15 minutes of injection in the intestine expressed as (body weight-corrected) uptake value; format: organism-based; details: in vivo, 0.25 h; procedure, shortened: as §1
Rattus norvegicus [31] = test: The Biodistribution of the antagonistic compound along with pretreated atropine (2.5 mg/kg) in male wistar rats after 15 minutes of injection in the kidney expressed as (body weight-corrected) uptake value; format: organism-based; details: in vivo, 0.25 h; procedure, shortened: as §1
Rattus norvegicus [32] = test: The Biodistribution of the antagonistic compound along with pretreated atropine (2.5 mg/kg) in male wistar rats after 15 minutes of injection in the liver expressed as (body weight-corrected) uptake value; format: organism-based; details: in vivo, 0.25 h; procedure, shortened: as §1
Rattus norvegicus [33] = test: The Biodistribution of the antagonistic compound along with pretreated atropine (2.5 mg/kg) in male wistar rats after 15 minutes of injection in the lung expressed as (body weight-corrected) uptake value; format: organism-based; details: in vivo, 0.25 h; procedure, shortened: as §1
Rattus norvegicus [34] = test: The Biodistribution of the antagonistic compound along with pretreated atropine (2.5 mg/kg) in male wistar rats after 15 minutes of injection in the muscle expressed as (body weight-corrected) uptake value; format: organism-based, Muscle tissue; details: in vivo, 0.25 h; procedure, shortened: as §1
[35] = target: T1, Muscarinic acetylcholine receptor M2 (Rattus norvegicus, UniProt P10980); test: Binding affinity towards rat Muscarinic acetylcholine receptor M2 was determined
T1 sequence (P10980 whole entry): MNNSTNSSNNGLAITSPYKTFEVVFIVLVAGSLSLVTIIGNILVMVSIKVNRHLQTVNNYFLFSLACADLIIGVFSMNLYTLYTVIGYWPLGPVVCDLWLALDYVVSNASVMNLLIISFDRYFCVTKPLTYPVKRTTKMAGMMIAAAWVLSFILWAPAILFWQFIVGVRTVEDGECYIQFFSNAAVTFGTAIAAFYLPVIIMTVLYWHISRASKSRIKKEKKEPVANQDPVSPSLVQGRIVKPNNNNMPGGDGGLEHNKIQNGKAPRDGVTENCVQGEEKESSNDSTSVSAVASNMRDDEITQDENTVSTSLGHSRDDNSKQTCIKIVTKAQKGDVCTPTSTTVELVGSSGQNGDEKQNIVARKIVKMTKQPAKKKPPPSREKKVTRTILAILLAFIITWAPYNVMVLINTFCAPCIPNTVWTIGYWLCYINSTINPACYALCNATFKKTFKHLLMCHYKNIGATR

[36] = target: T2, Muscarinic acetylcholine receptor M1 (Bos taurus, UniProt Q8WMX0); format: cell membranes, Brain, Membrane
T2 sequence (Q8WMX0 whole entry): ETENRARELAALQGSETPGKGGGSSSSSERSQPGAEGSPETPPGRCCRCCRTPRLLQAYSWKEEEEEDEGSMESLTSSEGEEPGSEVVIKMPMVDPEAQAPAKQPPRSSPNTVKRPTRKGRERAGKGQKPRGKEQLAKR

[37] = target: T3, Muscarinic acetylcholine receptor M1 (Rattus norvegicus, UniProt P08482); test: Binding affinity towards rat Muscarinic acetylcholine receptor M1 was determined
T3 sequence (P08482 whole entry): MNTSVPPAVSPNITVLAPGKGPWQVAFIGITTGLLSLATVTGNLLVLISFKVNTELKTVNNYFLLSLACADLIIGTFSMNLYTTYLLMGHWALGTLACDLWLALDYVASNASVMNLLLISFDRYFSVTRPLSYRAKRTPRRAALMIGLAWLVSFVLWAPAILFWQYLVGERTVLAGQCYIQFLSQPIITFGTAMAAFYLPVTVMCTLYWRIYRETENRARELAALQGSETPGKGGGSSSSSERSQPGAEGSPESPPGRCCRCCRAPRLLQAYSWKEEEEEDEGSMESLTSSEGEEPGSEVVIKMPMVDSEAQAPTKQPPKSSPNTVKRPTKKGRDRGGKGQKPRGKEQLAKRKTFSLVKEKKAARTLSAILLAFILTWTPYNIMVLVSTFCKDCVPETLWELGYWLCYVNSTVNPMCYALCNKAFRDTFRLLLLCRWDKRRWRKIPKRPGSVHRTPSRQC

Rattus norvegicus [38] = species: Rattus norvegicus; test: The Biodistribution of the antagonistic compound in male wistar rats, after 15 minutes of injection in the liver expressed as (body weight-corrected) uptake value; format: organism-based; details: in vivo, 0.25 h
Rattus norvegicus [39] = test: The Biodistribution of the antagonistic compound along with pretreated atropine (2.5 mg/kg) in male wistar rats after 15 minutes of injection in the stomach expressed as (body weight-corrected) uptake value; format: organism-based; details: in vivo, 0.25 h; procedure, shortened: as §1

C[N+]1(C)CCC(OC(=O)[C@](O)(c2ccccc2)C2CCCCC2)CC1.[I-]
Uptake value (Rattus norvegicus [1]): 0.89
Uptake value (Rattus norvegicus [2]): 0.35
Uptake value (Rattus norvegicus [3]): 0.19
Uptake value (Rattus norvegicus [4]): Not Active
Uptake value (Rattus norvegicus [5]): 0.12
Uptake value (Rattus norvegicus [6]): 0.23
Uptake value (Rattus norvegicus [7]): 0.16
Uptake value (Rattus norvegicus [8]): 0.26
Uptake value (Rattus norvegicus [9]): 4.68
Uptake value (Rattus norvegicus [10]): Not Active
Uptake value (Rattus norvegicus [11]): Not Active
Uptake value (Rattus norvegicus [12]): 0.1
Uptake value (Rattus norvegicus [13]): 12.78
Uptake value (Rattus norvegicus [14]): 6.08
Uptake value (Rattus norvegicus [15]): 2.75
Uptake value (Rattus norvegicus [16]): 1.03
Uptake value (Rattus norvegicus [17]): 0.07
Uptake value (Rattus norvegicus [18]): 2.85
Uptake value (Rattus norvegicus [19]): 0.1
Uptake value (Rattus norvegicus [20]): 5.92
Uptake value (Rattus norvegicus [21]): Not Active
Uptake value (Rattus norvegicus [22]): Not Active
Uptake value (Rattus norvegicus [23]): 0.37
Uptake value (Rattus norvegicus [24]): 0.12
Uptake value (Rattus norvegicus [25]): Not Active
Uptake value (Rattus norvegicus [26]): 1.23
Uptake value (Rattus norvegicus [27]): 2.76
Uptake value (Rattus norvegicus [28]): 2.64
Uptake value (Rattus norvegicus [29]): 0.12
Uptake value (Rattus norvegicus [30]): 0.97
Uptake value (Rattus norvegicus [31]): 4.32
Uptake value (Rattus norvegicus [32]): 9.41
Uptake value (Rattus norvegicus [33]): 0.11
Uptake value (Rattus norvegicus [34]): 0.07
pKi [35]: 9.68
pKi [36]: 10.70
pKi [37]: 11.00
Uptake value (Rattus norvegicus [38]): 5.42
Uptake value (Rattus norvegicus [39]): 0.22
